Assay results: ChEMBL document CHEMBL4043297, “Synthesis and Structure-Activity Relationships of the Novel Antimalarials 5-Pyridinyl-4(1 H)-Pyridones” (J Med Chem, 2018)
pIC50: −log10 of the molar value. Blank lines part the entries; values can stand above or below the compound they belong to.

Columns and labels:
[1] = system: Plasmodium falciparum; assay: Antimalarial activity against Plasmodium falciparum 3D7A infected in human RBC after 48 hrs by [3H]-hypoxanthine incorporation assay; type: functional
[2] = target: serum albumin (Homo sapiens, UniProt P02768); assay: Binding affinity to human serum albumin by HPLC method; type: ADME; details: read-out: PB (converted)
Sequence of serum albumin (P02768 whole entry): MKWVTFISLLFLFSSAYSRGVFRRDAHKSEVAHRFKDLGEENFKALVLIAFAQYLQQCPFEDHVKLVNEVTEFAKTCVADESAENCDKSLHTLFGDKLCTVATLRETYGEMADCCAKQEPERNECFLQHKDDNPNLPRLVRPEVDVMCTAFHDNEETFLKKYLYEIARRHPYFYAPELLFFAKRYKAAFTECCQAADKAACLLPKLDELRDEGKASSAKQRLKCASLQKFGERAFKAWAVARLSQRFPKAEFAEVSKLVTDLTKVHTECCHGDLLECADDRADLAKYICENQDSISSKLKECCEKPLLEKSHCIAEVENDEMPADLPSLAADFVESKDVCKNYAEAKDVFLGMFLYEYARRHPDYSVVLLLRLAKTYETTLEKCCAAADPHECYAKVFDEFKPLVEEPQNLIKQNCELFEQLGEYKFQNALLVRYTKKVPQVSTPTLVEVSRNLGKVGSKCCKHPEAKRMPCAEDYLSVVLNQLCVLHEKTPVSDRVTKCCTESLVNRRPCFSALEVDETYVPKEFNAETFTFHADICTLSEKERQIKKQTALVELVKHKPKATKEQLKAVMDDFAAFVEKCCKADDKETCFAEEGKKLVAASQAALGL

[3] = Oral bioavailability in CD1 mouse at 10.757 mg/kg administered via gavage by LC-MS/MS method; type: ADME, organism-based; details: in vivo
How it was run: (§1)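 Specific pathogen-free female CD1 (Hsd:ICR) mice, 8 to 10 weeks old. Each compound was given as an intravenous dose and an oral dose at the levels listed. Parameters reported: Vd, clearance, t1/2, Cmax, Tmax, AUC0-t, AUC∞ and %F.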

[4] = Cmax in CD1 mouse at 10.757 mg/kg administered via oral gavage by LC-MS/MS method; type: ADME, organism-based; set-up: dose 10.757 mg/kg, route oral; details: in vivo, 10.76 mg/kg; how it was run: as §1
[5] = Tmax in CD1 mouse at 10.757 mg/kg administered via oral gavage by LC-MS/MS method; type: ADME, organism-based; details: in vivo
How it was run: (§2)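 Specific pathogen-free female CD1 (Hsd:ICR) mice, 8–10 weeks old, housed in the institutional animal facility. Each compound was given intravenously at a low dose and orally at a higher dose. Vd, clearance, t1/2, Cmax, Tmax, AUC0-t, AUC∞ and %F were derived from plasma exposure after each route.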

[6] = AUC (0 to t) in CD1 mouse at 10.757 mg/kg administered via oral gavage by LC-MS/MS method; type: ADME, organism-based; details: in vivo; how it was run: as §1
[7] = Half life in CD1 mouse at 0.17 mg/kg, iv as bolus dose by LC-MS/MS method; type: ADME, organism-based; details: in vivo; how it was run: as §1
[8] = system: Plasmodium yoelii; assay: Schizontocidal activity against Plasmodium yoelii infected in CD1 mouse administered via oral gavage as qd for 4 days starting 1 hr post infection by YOYO-1 dye-based flow cytometric method; type: functional
How it was run: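 Blood schizontocidal activity was tested in a modified 4-day suppressive test in mice infected with P. yoelii. Four oral doses were given by gavage over four days.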

[9] = Clearance in CD1 mouse at 0.17 mg/kg, iv as bolus dose by LC-MS/MS method; type: ADME, organism-based; details: in vivo; how it was run: as §1
[10] = Volume of distribution in CD1 mouse at 0.17 mg/kg, iv as bolus dose by LC-MS/MS method; type: ADME, organism-based; details: in vivo; how it was run: as §2
[11] = AUC (infinity) in CD1 mouse at 10.757 mg/kg administered via oral gavage by LC-MS/MS method; type: ADME, organism-based; set-up: dose 10.757 mg/kg, route oral, time infinity; details: in vivo, 10.76 mg/kg; how it was run: as §1
[12] = AUC (infinity) in CD1 mouse at 8.366 mg/kg administered via oral gavage by LC-MS/MS method; type: ADME, organism-based; set-up: dose 8.366 mg/kg, route oral, time infinity; details: in vivo; how it was run: as §1
[13] = AUC (0 to t) in CD1 mouse at 8.366 mg/kg administered via oral gavage by LC-MS/MS method; type: ADME, organism-based; details: in vivo; how it was run: as §1
[14] = Clearance in CD1 mouse at 0.211 mg/kg, iv as bolus dose by LC-MS/MS method; type: ADME, organism-based; details: in vivo; how it was run: as §1
[15] = Oral bioavailability in CD1 mouse at 8.366 mg/kg administered via gavage by LC-MS/MS method; type: ADME, organism-based; details: in vivo; how it was run: as §2
[16] = Volume of distribution in CD1 mouse at 0.211 mg/kg, iv as bolus dose by LC-MS/MS method; type: ADME, organism-based; details: in vivo; how it was run: as §2
[17] = Half life in CD1 mouse at 0.211 mg/kg, iv as bolus dose by LC-MS/MS method; type: ADME, organism-based; details: in vivo; how it was run: as §1
[18] = Cmax in CD1 mouse at 8.366 mg/kg administered via oral gavage by LC-MS/MS method; type: ADME, organism-based; set-up: dose 8.366 mg/kg, route oral; details: in vivo; how it was run: as §1
[19] = Tmax in CD1 mouse at 8.366 mg/kg administered via oral gavage by LC-MS/MS method; type: ADME, organism-based; details: in vivo; how it was run: as §2

Compound: Cc1[nH]c(C)c(-c2ccc(OCc3ccc(C(F)(F)F)cc3)nc2)c(=O)c1Cl
pIC50 [1]: 8.30

Compound: Cc1[nH]c(C)c(-c2ccc(OCc3ccccc3C(F)(F)F)nc2)c(=O)c1Br
pIC50 [1]: 7.96

Compound: Cc1[nH]c(C)c(-c2ccc(-c3ccccc3F)nc2)c(=O)c1Cl
pIC50 [1]: 7.31

Compound: Cc1[nH]c(CO)c(Cl)c(=O)c1-c1ccc(Oc2ccc(OC(F)(F)F)cc2)cc1
pIC50 [1]: 6.88

Compound: Cc1[nH]c(C)c(-c2ccc(CCc3cccc(C(F)(F)F)c3)nc2)c(=O)c1Cl
pIC50 [1]: 8.15

Compound: Cc1[nH]c(C)c(-c2ccc(-c3ccc(OC(F)(F)F)cc3)nc2)c(=O)c1Cl
bioavailability [3]: 54.9%
Cmax [4]: 2290 ng/mL
Tmax [5]: 10 h
AUC(0-t) [6]: 167 µg·h/mL
half-life [7]: 18.7 h
ED50 [8]: 0.15 mg/kg
clearance [9]: 0.53 mL/min/kg
fraction unbound [2]: 0.04
Vd [10]: 0.85 L/kg
pIC50 [1]: 7.70
AUC(0-inf) [11]: 187 µg·h/mL

Compound: Cc1[nH]c(C)c(-c2ccc(-c3ccc(S(C)(=O)=O)cc3)nc2)c(=O)c1Br
pIC50 [1]: 6.54

Compound: Cc1[nH]c(C)c(-c2ccc(C#Cc3ccc(F)cc3F)nc2)c(=O)c1Cl
pIC50 [1]: 6.33

Compound: Cc1[nH]c(C)c(-c2ccc(-c3cccc(CO)c3)nc2)c(=O)c1Br
pIC50 [1]: 6.49

Continued by rising pIC50 [1], values first:

pIC50 [1]: 6.89
Compound: Cc1[nH]c(C)c(-c2ccc(-c3ccc(F)cc3)nc2)c(=O)c1Br

pIC50 [1]: 6.94
Compound: Cc1[nH]c(C)c(-c2ccc(-c3cccc(Cl)c3)nc2)c(=O)c1Cl

pIC50 [1]: 7.09
Compound: Cc1[nH]c(C)c(-c2ccc(-c3ccc(F)cc3)nc2)c(=O)c1Cl

pIC50 [1]: 7.40
Compound: Cc1[nH]c(C)c(-c2ccc(OCc3cc(F)cc(F)c3)nc2)c(=O)c1Br

pIC50 [1]: 7.48
Compound: Cc1[nH]c(C)c(-c2ccc(Oc3ccc(OC(F)(F)F)cc3)nc2)c(=O)c1Cl

pIC50 [1]: 7.54
Compound: Cc1[nH]c(C)c(-c2ccc(OCc3cc(C(F)(F)F)cc(C(F)(F)F)c3)nc2)c(=O)c1Cl

fraction unbound [2]: 0.03
pIC50 [1]: 7.72
Compound: Cc1[nH]c(C)c(-c2ccc(OCc3ccc(OC(F)(F)F)cc3)nc2)c(=O)c1Br

pIC50 [1]: 8.15
Compound: Cc1[nH]c(C)c(-c2ccc(-c3cccc(C(F)(F)F)c3)nc2)c(=O)c1Br

pIC50 [1]: 8.22
Compound: Cc1[nH]c(C)c(-c2ccc(-c3ccc(C(F)(F)F)cc3C(F)(F)F)nc2)c(=O)c1Br

fraction unbound [2]: 0.06
pIC50 [1]: 8.30
Compound: Cc1[nH]c(CO)c(-c2ccc(-c3ccc(C(F)(F)F)cc3F)nc2)c(=O)c1Cl
ED50 [8]: 0.2 mg/kg

AUC(0-inf) [12]: 37.5 µg·h/mL
AUC(0-t) [13]: 37.4 µg·h/mL
clearance [14]: 1.11 mL/min/kg
bioavailability [15]: 30%
Vd [16]: 1.24 L/kg
fraction unbound [2]: 0.05
half-life [17]: 12.8 h
Cmax [18]: 1690 ng/mL
pIC50 [1]: 8.70
Tmax [19]: 10 h
Compound: Cc1[nH]c(C)c(-c2ccc(-c3ccc(C(F)(F)F)cc3Cl)nc2)c(=O)c1Cl
ED50 [8]: 0.33 mg/kg

pIC50 [1]: 8.70
Compound: Cc1[nH]c(C)c(-c2ccc(OCc3ccc(C(F)(F)F)cc3)nc2)c(=O)c1Br
